In paper PMC10099996 (Chembiochem, 2022):
≈ marks a conversion by molar mass, not a printed value.

Legend:
E. faecium E980 = test: MIC determination; assay type: cell-based; conditions: Table 1; lysogeny broth (LB) supplemented with 0.3 mM ZnSO4; 37 °C, 18 h; visual inspection; median of a minimum of triplicates
Outline: (§1)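 Strains from glycerol stocks are grown overnight on blood agar at 37 °C. A single colony goes into TSB and grows at 37 °C to OD600 0.5, then is diluted 100-fold in ZnSO₄-supplemented LB to 10⁶ CFU mL⁻¹. Test compounds are 2-fold serially diluted in the same medium, in triplicate, and mixed with an equal volume of inoculum. Plates are sealed under breathable membranes and incubated 18 h at 37 °C, shaking at 600 rpm. MIC is read visually.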

S. simulans 22 = test: MIC determination; assay type: cell-based; conditions: Table 1; lysogeny broth (LB) supplemented with 0.3 mM ZnSO4; 37 °C, 18 h; visual inspection; median of a minimum of triplicates
Outline: as §1

[1] = test system: S. aureus ATCC 29213 (MSSA); test: MIC determination; assay type: cell-based; conditions: Table 1; lysogeny broth (LB) supplemented with 0.3 mM ZnSO4; 37 °C, 18 h; visual inspection; median of a minimum of triplicates
Outline: as §1

S. aureus USA300 (MRSA) = test: MIC determination; assay type: cell-based; conditions: Table 1; lysogeny broth (LB) supplemented with 0.3 mM ZnSO4; 37 °C, 18 h; visual inspection; median of a minimum of triplicates
Outline: as §1

[2] = degradation product of bacitracin A; cited from earlier work
[3] = formation in vivo limits systemic applications; cited from earlier work

Row | MIC E. faecium E980 (E. faecium E980) [µg/mL] | MIC S. simulans 22 (S. simulans 22) [µg/mL] | MIC S. aureus ATCC 29213 (MSSA) [1] [µg/mL] | MIC S. aureus USA300 (MRSA) (S. aureus USA300 (MRSA)) [µg/mL] | Molecule | antibiotic activity [2] | nephrotoxicity [3]
1 | 0.5 (≈ 0.345 µM) | 0.5 (≈ 0.345 µM) | 1 (≈ 0.69 µM) | 2 (≈ 1.38 µM) | CN[C@H](CC(C)C)C(=O)N[C@H]1C(=O)N[C@@H](CC(N)=O)C(=O)N[C@H]2C(=O)N[C@H]3C(=O)N[C@H](C(=O)N[C@H](C(=O)O)c4cc(O)cc(O)c4-c4cc3ccc4O)[C@H](O)c3ccc(c(Cl)c3)Oc3cc2cc(c3O[C@@H]2O[C@H](CO)[C@@H](O)[C@H](O)[C@H]2O[C@H]2C[C@](C)(N)[C@H](O)[C@H](C)O2)Oc2ccc(cc2Cl)[C@H]1O [Vancomycin] | – | –
2 | – | – | – | – | bacitracin F | inactive | nephrotoxic
